The list is a sample of the results.
Apaf-1 act = human Apaf-1 activation. Apaf-1 apoptosome caspase-3 activation, DEVD-Rh110 fluorescence; active compounds read low. activity change, negative = activation, % at 20 µM. 0.31% of 330,000 active. AID 489031;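 active = activity change at or below -40% at 20 µM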
Target sequence (O14727 whole entry, looked up): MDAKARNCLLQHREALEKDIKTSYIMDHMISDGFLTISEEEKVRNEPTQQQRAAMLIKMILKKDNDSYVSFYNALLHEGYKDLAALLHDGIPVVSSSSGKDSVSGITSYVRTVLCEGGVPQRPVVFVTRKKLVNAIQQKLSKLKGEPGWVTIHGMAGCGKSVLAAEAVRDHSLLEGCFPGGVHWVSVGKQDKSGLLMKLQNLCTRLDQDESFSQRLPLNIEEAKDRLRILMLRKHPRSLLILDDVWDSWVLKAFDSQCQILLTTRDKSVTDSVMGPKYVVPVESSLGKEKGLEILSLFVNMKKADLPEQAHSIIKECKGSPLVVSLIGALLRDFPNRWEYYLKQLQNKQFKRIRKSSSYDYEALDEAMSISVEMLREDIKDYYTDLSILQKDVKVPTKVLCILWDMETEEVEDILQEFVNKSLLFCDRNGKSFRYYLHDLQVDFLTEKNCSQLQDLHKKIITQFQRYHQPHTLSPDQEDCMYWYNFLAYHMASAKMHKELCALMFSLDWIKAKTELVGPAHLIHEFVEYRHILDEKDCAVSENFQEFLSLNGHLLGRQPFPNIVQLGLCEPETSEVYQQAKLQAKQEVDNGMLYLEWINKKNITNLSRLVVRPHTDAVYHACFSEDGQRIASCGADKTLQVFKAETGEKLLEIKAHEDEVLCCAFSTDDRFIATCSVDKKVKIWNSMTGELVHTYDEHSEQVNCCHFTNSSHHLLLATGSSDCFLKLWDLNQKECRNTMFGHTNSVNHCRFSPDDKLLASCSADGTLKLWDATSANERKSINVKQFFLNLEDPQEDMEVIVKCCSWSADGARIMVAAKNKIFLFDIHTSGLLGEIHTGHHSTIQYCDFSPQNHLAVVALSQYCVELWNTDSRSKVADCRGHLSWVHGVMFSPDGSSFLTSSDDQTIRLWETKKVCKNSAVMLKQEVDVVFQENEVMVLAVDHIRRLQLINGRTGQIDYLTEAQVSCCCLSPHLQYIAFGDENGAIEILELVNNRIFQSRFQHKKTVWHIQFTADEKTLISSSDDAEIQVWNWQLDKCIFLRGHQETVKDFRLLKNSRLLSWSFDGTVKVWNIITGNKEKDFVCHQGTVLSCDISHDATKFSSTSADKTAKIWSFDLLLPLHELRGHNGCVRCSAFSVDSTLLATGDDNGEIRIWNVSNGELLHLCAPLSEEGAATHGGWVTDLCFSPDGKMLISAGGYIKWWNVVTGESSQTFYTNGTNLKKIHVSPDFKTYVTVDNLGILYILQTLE
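Material: biochemical Apaf-1 apoptosome reconstitution; Medium: 20 mM HEPES buffer, pH 7.5, containing CHAPS and BSA; Reagent: dATP, cytochrome c, and (Z-DEVD)2-Rh110 caspase-3 substrate; Times: 30 min preincubation, 50 min reaction, room temperature; Signal: Rh110 fluorescence, excitation 480 nm, emission 540 nm; Measure: Caspase-3 activity via Apaf-1.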
Rh110 interf act = interferes with Rh110 fluorescence, flagging false Apaf-1 activators. shares compounds with Apaf-1 act. Rh110 fluorescence interference, quenched caspase reaction, Ex480/Em540. fluorescence interference (activity change), % at 20 µM, hits read low. 980 tested, under 10 active. AID 504616;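 active = mean activity change at or below -40% when tested at 20 µM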
Apaf-1 act conf = confirmation of human Apaf-1 activators. shares compounds with Apaf-1 act. reconstituted apoptosome caspase-3 activity, DEVD-Rh110 fluorescence; active compounds read low. activity change, negative = activation, % at 20 µM. 5% of 980 active. AID 504617;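 active = mean activity change at or below -40%, meaning activation of 40% or more, at 20 µM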
Apaf1 act interf = counter-screen for Apaf-1 activators: fluorescence interference, dose response; shares compounds with Apaf-1 act; fluorescence interference counterscreen, Apaf-1 activator assay; EC50, µM; 55 tested, under 10 active; AID 588592; call rule not given here
Of the large screens only hits and unclear results are named; the others gave an inactive call (follow-up assays come after a bar, where shown).

Cc1ccc(-c2cc(C(=O)O)c3cc(Br)ccc3n2)s1	none
O=C(Cn1cc2c(n1)CCCC2)NCCCN1CCCC1	none
CN(C)CCC(c1ccccc1)c1ccccn1 (centres undefined)	none
CC(C)C(=O)NC(c1cccs1)c1cc([N+](=O)[O-])c2cccnc2c1O (centres undefined)	none
COc1ccc(CCN(C)C(=O)c2ccc(COc3ccccc3)o2)cc1OC	none
CN1N=C(C(C)(C)C)CC1=O	none
Cc1[nH][nH]c(=O)c1C(c1ccc(-c2cccc(Cl)c2)o1)c1c(C)[nH][nH]c1=O	none
Cc1[nH]n(-c2ccccc2)c(=O)c1N=Nc1nccs1	none
CC1(C)CC(=O)c2c(-c3cccnc3)n[nH]c2C1	none
CC(=O)C1=C(C)OC2(O)c3ccccc3C(=O)C12O (centres undefined)	none
Cc1ccc(NC(=O)C(C)N2C(=O)C3C4CC(C(Br)C4Br)C3C2=O)cc1 (centres undefined)	Apaf-1 act -419.1 | Rh110 interf act inactive | Apaf-1 act conf inactive
C=C(C)C(=O)Nc1cccc(C2=NOC3(C2)C[C@@H](C(N)=O)N(C(=O)CCCCC)C3)c1 (some centres undefined)	Apaf-1 act -333.2 | Rh110 interf act inactive | Apaf-1 act conf -120.8 | Apaf1 act interf inactive
O=C(NC1=C(NC2CCS(=O)(=O)C2)C(=O)c2ccccc2C1=O)c1ccccc1 (centres undefined)	none
CC(=O)Nc1ccc(NC(=O)CC2Nc3cccc4cccc(c34)NC2=O)cc1 (centres undefined)	none
Cc1nc(SCc2ccccc2)c2oc3ccccc3c2n1	Apaf-1 act -159.3 | Rh110 interf act inactive | Apaf-1 act conf inactive
O=C(CCc1ccccc1)NNc1cc(N2CCCCC2)nc(N2CCCCC2)n1	none
O=C(CC1Nc2cccc3cccc(c23)NC1=O)Nc1ccc(F)cc1 (centres undefined)	none
COc1ccc(OC)c2c1C(=O)c1ccccc1C2=O	none
CCC[C@@H](CN1CCC[C@H]1CN1C(N)=NC[C@@H]1Cc1ccccc1)N1C[C@@H]([C@H](C)CC)N(CCCC2CCCC2)C1=N	none
CCC1(c2ccccc2)NC(=O)N(CC(=O)Nc2cc(Cl)ccc2N2CCN(C)CC2)C1=O (centres undefined)	none
NC(=O)C1CCN(C2=C(NS(=O)(=O)c3ccc(Br)cc3)C(=O)c3ccccc3C2=O)CC1	none
O=C(COc1ccccc1[N+](=O)[O-])N/N=C/c1ccncc1	Apaf-1 act -53.1 | Rh110 interf act inactive | Apaf-1 act conf inactive
CCN(CC)CCOc1ccc(/C(=C(\Cl)c2ccccc2)c2ccccc2)cc1	none
Cn1c(=O)c2cc(NCc3ccccc3)nnc2n(C)c1=O	none
COc1ccc(NC(=S)Nc2cccc3cnccc23)cc1	none
CCN(CCO)c1ccc(NC(=S)Nc2cccc(S(=O)(=O)N(C)C)c2)cc1	none
CCOc1ccc(NC(=O)CN(C)S(=O)(=O)c2ccc(-c3ccc(=O)[nH]n3)s2)cc1	Apaf-1 act -86 | Rh110 interf act inactive | Apaf-1 act conf inactive
O=C(OCC(=O)N1CCN(S(=O)(=O)c2ccccc2)CC1)c1ccc([N+](=O)[O-])o1	none
COc1ccc(N2CCN(C(c3cc(OC)ccc3OC)c3nnnn3Cc3ccco3)CC2)cc1 (centres undefined)	Apaf-1 act -258.1 | Rh110 interf act inactive | Apaf-1 act conf inactive
COC(=O)c1ccc(NC(=S)N2CCN(Cc3ccc(Cl)cc3)CC2)cc1	Apaf-1 act -350.3 | Rh110 interf act inactive | Apaf-1 act conf inactive
Cc1[nH]n(-c2ccccc2)c(=O)c1C(c1ccc(O)c([N+](=O)[O-])c1)c1c(C)[nH]n(-c2ccccc2)c1=O	none
Cc1ccc(C)c(N2CCN(S(=O)(=O)c3cn(C)cn3)CC2)c1	Apaf-1 act -78 | Rh110 interf act inactive | Apaf-1 act conf inactive
Nc1cc2nsnc2cc1Br	none
CCC1Nc2ncnc(N3CCN(c4ccccc4)CC3)c2N(Cc2ccccc2)C1=O (centres undefined)	none
Cc1cc(=O)n(-c2ccc3ccccc3n2)[nH]1	none
COC(=O)C1=C(C)N(Cc2ccccc2)C(=NCCc2c[nH]c3ccccc23)N[C@H]1c1cccc(C(F)(F)F)c1	none
O=C(O)CCN1C(=O)/C(=C\c2ccc(OCc3ccccc3)c(OCc3ccccc3)c2)SC1=S	Apaf-1 act -56 | Rh110 interf act inactive | Apaf-1 act conf -79 | Apaf1 act interf inactive
O=c1cc(-c2cc3ccccc3o2)c2cc(O)ccc2o1	Apaf-1 act -234 | Rh110 interf act inactive | Apaf-1 act conf inactive
O=C1Nc2cc(Cl)c(Cl)cc2N(O)N1c1cccc(Cl)c1	none
COc1ccc(C2C(C#N)=C(N)OC(C(C)(C)C)=C2C#N)cc1OC (centres undefined)	Apaf-1 act -51 | Rh110 interf act inactive | Apaf-1 act conf inactive
COc1ccc(-c2noc(COc3ccc4ccccc4c3Br)n2)cc1OC	Apaf-1 act -136 | Rh110 interf act inactive | Apaf-1 act conf inactive
CCCCc1nn2c(N)c(/C=C3\C=Nc4ccccc43)c(=O)nc2s1	Apaf-1 act -458.8 | Rh110 interf act inactive | Apaf-1 act conf inactive
COc1cc(OC)cc(-c2sc3ccc(OC)cc3c2C#CC2(N)CCCCC2)c1	none
Cc1cccc(/C=N/Nc2cc(N3CCOCC3)nc(N3CCOCC3)n2)c1	none
COc1cccc(/C=C2\SC(=S)N(CCCC(=O)N3CCCCC3)C2=O)c1	Apaf-1 act -137 | Rh110 interf act inactive | Apaf-1 act conf inactive
COc1ccc(-c2cc(C)no2)cc1S(=O)(=O)NCCc1ccco1	Apaf-1 act -382 | Rh110 interf act inactive | Apaf-1 act conf inactive
Cc1ccc(-n2nc3ccc(N)cc3n2)c(C)c1	none
CS(=O)(=O)N(Cc1ccc(C(=O)NN=C2CCCCCC2)cc1)c1ccccc1	Apaf-1 act -482 | Rh110 interf act inactive | Apaf-1 act conf inactive
O=S(=O)(c1ccc2nc(-c3ccco3)c(-c3ccco3)nc2c1)N1CCOCC1	none
COc1ccc2[nH]c(=O)c(CNc3ccccc3OC)cc2c1	none
NC1=C(Br)C(=O)c2ccccc2C1=O	none
CC(=O)CC(c1ccccc1)c1c(O)c2ccccc2oc1=O (centres undefined)	none
COCCNC(=O)c1c(N)n(-c2ccccc2)c2nc3ccccc3nc12	none
Cc1ccccc1NC(=S)Nc1cccc2cnccc12	none
COc1ccc(O)c(N)c1	none
CC(/C=C\c1cccnc1)=C/C(=O)O	Apaf-1 act -84.3 | Rh110 interf act inactive | Apaf-1 act conf -46.2 | Apaf1 act interf inactive
O=C1Nc2ccccc2Nc2ccc([N+](=O)[O-])cc21	none
CCOc1cc(C(=S)N2CCOCC2)ccc1OS(=O)(=O)c1ccc(OC)cc1	Apaf-1 act -55 | Rh110 interf act inactive | Apaf-1 act conf inactive
CCN(CC)CCOC(=O)c1ccc(N/C=C(/C#N)c2nc(-c3ccc4c(c3)OCO4)cs2)cc1	none
COC(=O)C1=C(C)N(Cc2ccccc2)C(=NCc2ccc(OC)cc2)N[C@H]1c1cccc(F)c1	none
